Each block holds one molecule with its values, some of them ahead of it. Where a SMILES comes first, the peptide text is derived from it. Where no end group is shown, it is not given here. The star is where a group is joined. Oxazole(5-CO) = O=C(c1cnco1)*; Crotonyl(E) = C/C=C/C(=O)*; 2Furoyl = O=C(c1ccco1)*; Cbz = O=C(OCc1ccccc1)*
Columns and labels:
[1] = molecular target: T1, AF9 YEATS (Homo sapiens, UniProt P42568); assay: isothermal titration calorimetry; type: binding; conditions: ITC Kd versus the crotonyl group (H3K9cr)
T1 sequence (P42568 1-138): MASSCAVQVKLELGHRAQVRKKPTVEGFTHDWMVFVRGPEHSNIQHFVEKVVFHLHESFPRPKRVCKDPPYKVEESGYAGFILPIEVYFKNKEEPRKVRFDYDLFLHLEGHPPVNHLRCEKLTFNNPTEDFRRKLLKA

[2] = molecular target: T2, ENL YEATS (Homo sapiens, UniProt Q03111); assay: competitive photo-cross-linking assay, ENL YEATS; type: binding; conditions: comparing with AF9 YEATS
T2 sequence (Q03111 1-138): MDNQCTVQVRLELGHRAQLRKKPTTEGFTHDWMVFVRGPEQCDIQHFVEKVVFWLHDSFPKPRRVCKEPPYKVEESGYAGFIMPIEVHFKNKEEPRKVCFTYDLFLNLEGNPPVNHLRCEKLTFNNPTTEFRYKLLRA

[3] = test system: YEATS domains of YEATS2 and GAS41; assay: competitive photo-cross-linking assay, YEATS2 and GAS41 YEATS domains; type: binding, human; conditions: AF9 and ENL versus YEATS2 and GAS41; result in words
[4] = molecular target: T1, AF9 YEATS; assay: competitive photo-cross-linking assay; type: binding; conditions: compared with ENL YEATS
[5] = molecular target: T3, endogenous ENL (Homo sapiens, UniProt Q03111); assay: competitive photo-cross-linking pull-down in nuclear extracts, ENL; type: binding
T3 sequence (Q03111 1-559): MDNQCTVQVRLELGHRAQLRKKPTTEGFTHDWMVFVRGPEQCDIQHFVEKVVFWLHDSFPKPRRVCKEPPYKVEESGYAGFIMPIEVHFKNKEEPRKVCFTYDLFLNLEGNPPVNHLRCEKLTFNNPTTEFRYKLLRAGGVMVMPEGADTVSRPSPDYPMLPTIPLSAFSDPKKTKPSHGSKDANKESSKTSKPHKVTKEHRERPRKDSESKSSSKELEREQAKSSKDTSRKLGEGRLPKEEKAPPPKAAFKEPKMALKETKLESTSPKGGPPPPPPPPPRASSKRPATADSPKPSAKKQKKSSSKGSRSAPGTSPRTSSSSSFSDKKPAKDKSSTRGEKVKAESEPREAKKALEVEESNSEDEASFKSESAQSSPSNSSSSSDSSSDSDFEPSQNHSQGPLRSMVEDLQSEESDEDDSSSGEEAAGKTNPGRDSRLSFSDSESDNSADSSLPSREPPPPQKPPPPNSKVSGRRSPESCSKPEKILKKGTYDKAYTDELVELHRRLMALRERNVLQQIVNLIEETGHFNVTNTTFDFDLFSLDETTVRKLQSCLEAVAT

[6] = molecular target: T4, endogenous AF9 (Homo sapiens, UniProt P42568); assay: competitive photo-cross-linking pull-down in nuclear extracts, AF9; type: binding
T4 sequence (P42568 1-568): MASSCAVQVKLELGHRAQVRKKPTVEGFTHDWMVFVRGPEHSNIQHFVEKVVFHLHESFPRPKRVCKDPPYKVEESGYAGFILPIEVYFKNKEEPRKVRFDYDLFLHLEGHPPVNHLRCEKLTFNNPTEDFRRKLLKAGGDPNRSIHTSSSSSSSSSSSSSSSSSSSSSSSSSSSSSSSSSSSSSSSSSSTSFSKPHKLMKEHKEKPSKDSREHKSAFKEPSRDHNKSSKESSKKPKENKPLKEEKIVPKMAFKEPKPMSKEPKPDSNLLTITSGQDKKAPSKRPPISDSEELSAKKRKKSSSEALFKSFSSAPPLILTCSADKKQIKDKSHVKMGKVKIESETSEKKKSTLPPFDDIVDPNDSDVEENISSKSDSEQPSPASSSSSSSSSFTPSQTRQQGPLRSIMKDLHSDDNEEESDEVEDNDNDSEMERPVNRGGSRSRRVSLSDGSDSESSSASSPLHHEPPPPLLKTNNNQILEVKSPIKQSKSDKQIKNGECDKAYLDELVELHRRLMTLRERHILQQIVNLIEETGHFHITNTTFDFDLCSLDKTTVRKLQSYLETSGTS

[7] = molecular target: T5, ENL (Homo sapiens, UniProt Q03111); assay: cellular thermal shift assay; type: cell-based; conditions: MOLM-13, MV4;11, HEL cells, 50 μM, 12 h; 55 °C, 57 °C, and 59 °C
T5 sequence (Q03111 1-559): T3 sequence (Q03111 1-559)
How it was run: (§1)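 CETSA: MOLM-13 (Flag-ENL), MV4;11 or HEL cells were incubated with 50 μM test compound for 12 h, washed with PBS and resuspended in PBS with protease inhibitors (~3 million cells/100 μl). Aliquots were heated at indicated temperatures for 3 min, then held at room temperature for 3 min. Cells were lysed by two liquid-nitrogen freeze-thaw cycles and spun at 20,000×g for 20 min at 4 °C. Soluble supernatant was immunoblotted.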

[8] = molecular target: T4, endogenous AF9; assay: cellular thermal shift assay; type: cell-based; conditions: MOLM-13, MV4;11, HEL cells, 50 μM, 12 h
How it was run: as §1

[9] = test system: ENL at HOXA10, MYB, MYC and MEIS1 in MOLM-13 cells; assay: ChIP-qPCR of ENL at target genes; type: cell-based, human; conditions: MOLM-13 (Flag-ENL) cells, 50 μM, 24 hours
How it was run: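 MOLM-13 (Flag-ENL) cells (about 20 million) were treated with or without 50 μM test compound for 24 h, cross-linked with formaldehyde for 10 min at room temperature and quenched with glycine. Chromatin was sonicated to 600–800 bp. 50 μg chromatin (5 μg input) was immunoprecipitated overnight at 4 °C with anti-FLAG M2 magnetic beads, washed, eluted and reverse cross-linked. DNA was measured by qPCR as percentage of input, n = 4 (HOXA10) or 3 (others).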

[10] = test system: MOLM-13 cells; assay: RT-qPCR of mRNA levels in MOLM-13 cells; type: cell-based, human
[11] = molecular target: ENL YEATS domain, ENL (1–138) (human) (UniProt Q03111); assay: cross-linking
[12] = molecular target: T6, AF9 YEATS domain, AF9 (1–138) (human, UniProt P42568 1-138); assay: ITC
T6 sequence (looked up): T1 sequence (P42568 1-138)

[13] = molecular target: T6, AF9 YEATS domain, AF9 (1–138); assay: cross-linking
[14] = molecular target: T7, ENL YEATS domain, ENL (1–138) (human, UniProt Q03111 1-138); assay: cross-linking
T7 sequence (looked up): T2 sequence (Q03111 1-138)

[15] = nuclear extracts of HeLa S3 and MOLM-13 (Flag-ENL), result in words

Molecule: XL-13l (dipeptide with only the RK signature motif, 5-oxazolecarbonyl at K27)
IC50 [11]: 3300 nM

B1: H3K9cr peptide (histone H3 residues 4–13, Lys 9 crotonylated) (peptide, UniProt P68431 5-14, looked up)
peptide: KQTARK(Crotonyl(E))STGG
Kd [12]: 14700 nM
IC50 [13]: 6000 nM

B2: XL-07h (pentapeptide with the QTARK sequence) (peptide)
peptide: QTARK(2Furoyl)
IC50 [13]: 4500 nM

B3: XL-07i (pentapeptide XL-07h, QTARK, N-terminus capped with a carboxybenzyl group; 2-furancarbonyl lysine) (peptide)
peptide: Cbz-QTARK(2Furoyl)
Kd [12]: 330 nM
fold lower potency than against AF9 YEATS [14]: 5 fold
IC50 [13]: 260 nM

B4: XL-13a (XL-07i with the 2-furancarbonyl group replaced by a 5-oxazolecarbonyl group) (peptide)
peptide: Cbz-QTARK(Oxazole(5-CO))
Kd [12]: 130 nM
fold lower potency than against AF9 YEATS [14]: 2.9 fold
IC50 [13]: 240 nM

More lines, main results first:

binding enhancement [1]: 4.5 fold
Molecule: C[C@H](NC(=O)[C@@H](NC(=O)[C@H](CCC(N)=O)NC(=O)[C@@H](N)CCCCN)[C@@H](C)O)C(=O)N[C@@H](CCCNC(=N)N)C(=O)N[C@@H](CCCCNC(=O)c1ccco1)C(=O)N[C@@H](CO)C(=O)N[C@H](C(=O)NCC(=O)NCC(N)=O)[C@@H](C)O [XL-07] (H-KQTARK(2Furoyl)STGG-NH2; N-terminus and C-terminus assumed)

lower potency against ENL YEATS [2]: 5 fold
Molecule: C[C@H](NC(=O)[C@@H](NC(=O)[C@H](CCC(N)=O)NC(=O)OCc1ccccc1)[C@@H](C)O)C(=O)N[C@@H](CCCNC(=N)N)C(=O)N[C@@H](CCCCNC(=O)c1ccco1)C(N)=O [XL-07i]
selectivity among YEATS domains [3]: more selective toward the YEATS domains of AF9 and ENL over YEATS2 and GAS41

binding enhancement [1]: 14.7 fold
Molecule: C[C@H](NC(=O)[C@@H](NC(=O)[C@H](CCC(N)=O)NC(=O)[C@@H](N)CCCCN)[C@@H](C)O)C(=O)N[C@@H](CCCNC(=N)N)C(=O)N[C@@H](CCCCNC(=O)c1cnco1)C(=O)N[C@@H](CO)C(=O)N[C@H](C(=O)NCC(=O)NCC(N)=O)[C@@H](C)O [XL-13] (H-KQTARK(Oxazole(5-CO))STGG-NH2; N-terminus and C-terminus assumed)

weaker inhibition against AF9 YEATS [4]: 4.5 fold
photo-H3K9cr-induced enrichment of ENL [5, 15]: significantly inhibited
inhibition at 2 µM ([5]; read-out: inhibition of photo-H3K9cr-induced enrichment of endogenous ENL): ~50%
enrichment of AF9 [6, 15]: little effects
inhibition at 2 µM ([6]; read-out: inhibition of enrichment of AF9): ~3%
thermal stability of ENL (soluble protein) [7]: higher abundance of soluble ENL proteins
thermal stability of endogenous AF9 [8]: almost no differences
Molecule: C[C@H](NC(=O)OCc1ccccc1)C(=O)N[C@@H](CCCNC(=N)N)C(=O)N[C@@H](CCCCNC(=O)c1cnco1)C(N)=O [XL-13m]
abundance of ENL at HOXA10, MYB, MYC and MEIS1 [9]: decreases in the abundance of ENL
transcription levels of HOXA10, MYB, MYC and MEIS1 ([10]; MOLM-13 (Flag-ENL) cells, 50 μM, 24 hours): significant loss in the transcription levels
transcription suppression of MYC and HOXA9 ([10]; co-treatment of XL-13m (50 μM) and EPZ-5676 (500 nM), 72 hours): enhanced effect on the transcription suppression

weaker inhibition against AF9 YEATS [4]: 6.1 fold
Molecule: C[C@H](NC(=O)OCc1ccccc1)C(=O)N[C@@H](C)C(=O)N[C@@H](CCCNC(=N)N)C(=O)N[C@@H](CCCCNC(=O)c1cnco1)C(N)=O [XL-13n] (Cbz-AARK(Oxazole(5-CO))-NH2)
